First the molecules themselves.
B1: Osa-1-4 twister ribozyme (parent)
chain: CCGCCUAACACUGCCAAUGCCGGUCCCAAGCCCGGAUAAAAGUGGAGGGGGCGG

Variants of B1 are the subject of the data set. Briefly: self-cleavage, relative activity (ratio to wild type); higher = more cleavage; co-transcriptional. An outline of the steps: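 A DNA template for a 54-nucleotide Oryza sativa twister ribozyme was synthesised with 97 % wild-type base and 1 % of each other base at the 48 positions downstream of the cleavage site. It was transcribed in vitro for 2 h at 37 °C, allowing co-transcriptional self-cleavage, then reverse-transcribed with a template-switching oligonucleotide, PCR-amplified and deep-sequenced. Cleavage status was scored from reads with or without upstream sequence. Relative activity is fraction cleaved normalised to wild type.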
On to CCGCCUAACACUGCCAAUGCCGGUCCCAAGACCGGAUAAUAGUGGAGGGGGCGG [A40U C31A], for which the self-cleavage was determined as 0.02.
Take CCGCCUAACACUGCCAAUGCCGGUCCCAAGGCCGGAUAAUAGUGGAGGGGGCGG [A40U C31G]: the self-cleavage is 0.07.
Regarding CCGCCUAACAGUGCCAAUGCCGGUCCCAAGCCCGGAUAAUAGUGGAGGGGGCGG [A40U C11G], the self-cleavage turned out to be 0.06.
As for CCGCCUAACAAUGCCAAUGCCGGUCCCAAGCCCGGAUAAUAGUGGAGGGGGCGG [A40U C11A], the self-cleavage is 0.1.
Then CCGCCUAACAUUGCCAAUGCCGGUCCCAAGCCCGGAUAAUAGUGGAGGGGGCGG [A40U C11U], with 0.33.
As for CCGCCUAACACUGCCAAUGCCGGUCCCAAGCCCAGAUAAGAGUGGAGGGGGCGG [A40G G34A], the self-cleavage turned out to be 0.44.
With CCGCCUAACACUGCCAAUGCCGGUCCCAAGCCCUGAUAAGAGUGGAGGGGGCGG [A40G G34U], the self-cleavage came out at 0.22.
For CCGCCUAACACUGCCAAUGCCGGUCCCAAGCCCCGAUAAGAGUGGAGGGGGCGG [A40G G34C] the value was 0.2; for CCGCCUAACACUGCCAAUGCCGGUCCUAAGCCCGGAUAAUAGUGGAGGGGGCGG [A40U C27U], 0.1.
Regarding CCGCCUAACACUGCCAAUGCCGGUCCAAAGCCCGGAUAAUAGUGGAGGGGGCGG [A40U C27A], the self-cleavage was 0.09.
Regarding CCGCCUAACACUGCCAAUGCCGGUCCGAAGCCCGGAUAAUAGUGGAGGGGGCGG [A40U C27G], the self-cleavage came out at 0.06.
For CCGCCUAACACUGCCAAUGCCGGUCCCAAGCCCGGAUAAGAGUGGAGGGCGCGG [A40G G50C] the value was 0.29; for CCGCCUAACACUGCCAAUGCCGGUCCCAAGCCCGGAUAAGAGUGGAGGGUGCGG [A40G G50U], 0.54; for CCGCCUAACACUGCCAAUGCCGGUCCCAAGCCCGGAUAAGAGUGGAGGGAGCGG [A40G G50A], 0.43.
As for CCGCCUAACACUGCCAAUGCCGGUCCCAAGCCCGGAGAAGAGUGGAGGGGGCGG [A40G U37G], the self-cleavage stood at 1.02.
For CCGCCUAACACUGCCAAUGCCGGUCCCAAGCCCGGAAAAGAGUGGAGGGGGCGG [A40G U37A], the self-cleavage came to 0.91.
For the variant CCGCCUAACACUGCCAAUGCCGGUCCCAAGCCCGGACAAGAGUGGAGGGGGCGG [A40G U37C], the self-cleavage turned out to be 0.9.
For the variant CCGCCUAACACUGCCAAUGCCGGUCCCAAGCCCGGAUAAGAGUGGAGGGGGCGA [A40G G54A], the self-cleavage turned out to be 0.3.
Then CCGCCUAACACUGCCAAUGCCGGUCCCAAGCCCGGAUAAGAGUGGAGGGGGCGU [A40G G54U], with 0.46; and CCGCCUAACACUGCCAAUGCCGGUCCCAAGCCCGGAUAAGAGUGGAGGGGGCGC [A40G G54C], with 0.26.
Turning to CCGCCUAACACUGCCAAUGCCGGUCCCAAGCCCGGAUAAUGGUGGAGGGGGCGG [A40U A41G], the self-cleavage turned out to be 0.1.
As to CCGCCUAACACUGCCAAUGCCGGUCCCAAGCCCGGAUAAUCGUGGAGGGGGCGG [A40U A41C], the self-cleavage worked out at 0.87.
In the case of CCGCCUAACACUGCCAAUGCCGGUCCCAAGCCCGGAUAAUUGUGGAGGGGGCGG [A40U A41U], the self-cleavage was determined as 0.83.
For CCGCCUAACACUGGCAAUGCCGGUCCCAAGCCCGGAUAAUAGUGGAGGGGGCGG [A40U C14G] the value was 0.13; for CCGCCUAACACUGACAAUGCCGGUCCCAAGCCCGGAUAAUAGUGGAGGGGGCGG [A40U C14A], 0.15.
Consider CCGCCUAACACUGUCAAUGCCGGUCCCAAGCCCGGAUAAUAGUGGAGGGGGCGG [A40U C14U], for which the self-cleavage worked out at 0.11.
Regarding CCGCCUAACACUGCGAAUGCCGGUCCCAAGCCCGGAUAAUAGUGGAGGGGGCGG [A40U C15G], the self-cleavage amounted to 0.11.
With CCGCCUAACACUGCAAAUGCCGGUCCCAAGCCCGGAUAAUAGUGGAGGGGGCGG [A40U C15A], the self-cleavage was 0.11.
Take CCGCCUAACACUGCUAAUGCCGGUCCCAAGCCCGGAUAAUAGUGGAGGGGGCGG [A40U C15U]: the self-cleavage was found to be 0.1.
Turning to CCGCCUAACACUGCCAAUGCCGGUCCCAAGCCCGGAUAAGAGUGGAGGCGGCGG [A40G G49C], the self-cleavage is 0.07.
Turning to CCGCCUAACACUGCCAAUGCCGGUCCCAAGCCCGGAUAAGAGUGGAGGAGGCGG [A40G G49A], the self-cleavage worked out at 0.09.
For the variant CCGCCUAACACUGCCAAUGCCGGUCCCAAGCCCGGAUAAGAGUGGAGGUGGCGG [A40G G49U], the self-cleavage worked out at 0.09.
CCGCCUAACACUGCCAAUGCCGGUCCCAAGCCCGGAUAAGACUGGAGGGGGCGG [A40G G42C]: the self-cleavage worked out at 0.13.
With CCGCCUAACACUGCCAAUGCCGGUCCCAAGCCCGGAUAAGAAUGGAGGGGGCGG [A40G G42A], the self-cleavage was determined as 0.14.
For CCGCCUAACACUGCCAAUGCCGGUCCCAAGCCCGGAUAAGAUUGGAGGGGGCGG [A40G G42U] the value was 0.07; for CCGCCUAACACUGCCAAUGCUGGUCCCAAGCCCGGAUAAUAGUGGAGGGGGCGG [A40U C21U], 0.59; for CCGCCUAACACUGCCAAUGCAGGUCCCAAGCCCGGAUAAUAGUGGAGGGGGCGG [A40U C21A], 0.15.
As to CCGCCUAACACUGCCAAUGCGGGUCCCAAGCCCGGAUAAUAGUGGAGGGGGCGG [A40U C21G], the self-cleavage worked out at 0.05.
Then CCGCCUACCACUGCCAAUGCCGGUCCCAAGCCCGGAUAAUAGUGGAGGGGGCGG [A40U A8C], with 0.05; and CCGCCUAUCACUGCCAAUGCCGGUCCCAAGCCCGGAUAAUAGUGGAGGGGGCGG [A40U A8U], with 0.07.
Then CCGCCUAGCACUGCCAAUGCCGGUCCCAAGCCCGGAUAAUAGUGGAGGGGGCGG [A40U A8G], with 0.15; and CCGCCUAACACUGCCAAUGCCGGUCCCAAGCGCGGAUAAUAGUGGAGGGGGCGG [A40U C32G], with 0.07.
Then CCGCCUAACACUGCCAAUGCCGGUCCCAAGCACGGAUAAUAGUGGAGGGGGCGG [A40U C32A], with 0.07; and CCGCCUAACACUGCCAAUGCCGGUCCCAAGCCCGGAUAAGAGUUGAGGGGGCGG [A40G G44U], with 0.38; and CCGCCUAACACUGCCAAUGCCGGUCCCAAGCCCGGAUAAGAGUCGAGGGGGCGG [A40G G44C], with 0.64.
As for CCGCCUAACACUGCCAAUGCCGGUCCCAAGCCCGGAUAAGAGUAGAGGGGGCGG [A40G G44A], the self-cleavage worked out at 0.21.
As for CCGCCUAACACUGCCAAUGCCGGUCCCAAGCCCGGAUAAGAGUGGACGGGGCGG [A40G G47C], the self-cleavage is 0.06.
In the case of CCGCCUAACACUGCCAAUGCCGGUCCCAAGCCCGGAUAAGAGUGGAUGGGGCGG [A40G G47U], the self-cleavage came out at 0.1.
As to CCGCCUAACACUGCCAAUGCCGGUCCCAAGCCCGGAUAAGAGUGGAAGGGGCGG [A40G G47A], the self-cleavage turned out to be 0.11.
